{"source": "ChEMBL document CHEMBL1641579", "about": "“Synthesis and biological evaluation of 7-substituted-1-(3-bromophenylamino)isoquinoline-4-carbonitriles as inhibitors of myosin light chain kinase and epidermal growth factor receptor” (Bioorg Med Chem, 2011)", "key": {"[1]": {"target": "Myosin light chain kinase, smooth muscle (Homo sapiens, UniProt Q15746)", "sequence (Q15746 whole entry)": "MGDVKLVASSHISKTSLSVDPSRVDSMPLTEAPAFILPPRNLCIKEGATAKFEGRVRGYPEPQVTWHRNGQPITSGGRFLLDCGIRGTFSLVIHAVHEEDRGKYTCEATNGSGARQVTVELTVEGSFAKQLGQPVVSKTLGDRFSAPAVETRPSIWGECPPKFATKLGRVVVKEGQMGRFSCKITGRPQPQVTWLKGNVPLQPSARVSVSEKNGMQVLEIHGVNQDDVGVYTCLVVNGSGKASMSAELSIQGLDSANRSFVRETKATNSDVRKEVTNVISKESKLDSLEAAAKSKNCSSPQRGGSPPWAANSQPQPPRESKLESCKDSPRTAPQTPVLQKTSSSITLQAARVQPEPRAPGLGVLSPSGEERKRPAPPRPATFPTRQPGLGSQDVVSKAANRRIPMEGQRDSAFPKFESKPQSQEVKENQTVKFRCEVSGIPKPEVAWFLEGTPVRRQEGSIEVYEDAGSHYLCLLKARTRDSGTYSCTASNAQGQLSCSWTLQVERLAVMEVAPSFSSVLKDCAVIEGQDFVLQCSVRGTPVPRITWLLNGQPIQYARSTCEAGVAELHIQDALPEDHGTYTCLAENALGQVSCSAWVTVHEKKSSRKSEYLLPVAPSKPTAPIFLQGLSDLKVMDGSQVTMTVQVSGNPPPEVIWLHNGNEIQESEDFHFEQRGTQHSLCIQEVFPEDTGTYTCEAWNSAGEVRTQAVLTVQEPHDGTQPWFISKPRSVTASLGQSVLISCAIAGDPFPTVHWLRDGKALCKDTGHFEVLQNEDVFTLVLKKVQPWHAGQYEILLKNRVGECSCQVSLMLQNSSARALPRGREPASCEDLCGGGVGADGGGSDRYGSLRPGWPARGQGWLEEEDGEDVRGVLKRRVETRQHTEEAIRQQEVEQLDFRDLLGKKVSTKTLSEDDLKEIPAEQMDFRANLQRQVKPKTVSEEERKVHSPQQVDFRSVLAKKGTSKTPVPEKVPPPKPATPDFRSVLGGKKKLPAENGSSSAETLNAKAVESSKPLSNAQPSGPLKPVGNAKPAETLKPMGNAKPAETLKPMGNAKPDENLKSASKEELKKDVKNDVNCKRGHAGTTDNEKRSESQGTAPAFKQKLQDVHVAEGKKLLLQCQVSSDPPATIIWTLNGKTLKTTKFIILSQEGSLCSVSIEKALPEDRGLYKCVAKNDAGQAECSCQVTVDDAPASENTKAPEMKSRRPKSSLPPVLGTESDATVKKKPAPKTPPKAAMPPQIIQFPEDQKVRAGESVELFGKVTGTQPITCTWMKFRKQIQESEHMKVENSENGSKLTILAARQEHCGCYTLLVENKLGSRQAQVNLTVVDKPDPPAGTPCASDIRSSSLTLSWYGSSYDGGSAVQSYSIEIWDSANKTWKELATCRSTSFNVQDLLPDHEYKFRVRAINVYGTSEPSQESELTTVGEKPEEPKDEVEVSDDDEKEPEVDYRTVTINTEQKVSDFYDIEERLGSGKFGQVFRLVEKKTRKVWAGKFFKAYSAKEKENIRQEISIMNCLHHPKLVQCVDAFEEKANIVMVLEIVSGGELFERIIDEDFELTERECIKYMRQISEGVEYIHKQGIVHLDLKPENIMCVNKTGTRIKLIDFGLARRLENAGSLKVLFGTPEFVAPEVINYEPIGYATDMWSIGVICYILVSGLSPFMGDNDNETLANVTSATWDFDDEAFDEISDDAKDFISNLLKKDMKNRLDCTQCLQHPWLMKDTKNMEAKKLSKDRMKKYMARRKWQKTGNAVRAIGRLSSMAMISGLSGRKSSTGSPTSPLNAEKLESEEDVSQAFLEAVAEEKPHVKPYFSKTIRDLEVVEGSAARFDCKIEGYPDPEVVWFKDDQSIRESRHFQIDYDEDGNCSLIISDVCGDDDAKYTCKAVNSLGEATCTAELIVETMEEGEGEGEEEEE", "assay": "Competitive inhibition of MLCK by Lineweaver-Burk plot analysis", "in_short": "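Double-reciprocal (1/V vs 1/[ATP]) kinetics using the HTRF phosphorylation read-out with Ca2+/calmodulin. Conditions: 375 nM STK1 peptide substrate, ATP at 80, 110 and 140 µM, inhibitor at 0, 1, 5 and 10 µM. Reaction velocities plotted to determine the mode of inhibition.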"}, "A549": {"system": "A549", "assay": "Growth inhibition of human A549 cells assessed as ATP level after 96 hrs by CellTiter-Glo assay", "type": "functional", "details": "A549, 96 h", "in_short": "(§1)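 NSCLC lines maintained as in earlier work and authenticated by mutational analysis and SNP arrays. Cells were plated in 384-well format and allowed 24 h before compound addition as 10 threefold serial dilutions (DMSO stocks). After 96 h, viability was read as cellular ATP by CellTiter-Glo. GI50 was fitted with an R package.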"}, "[2]": {"assay": "Growth inhibition of human HCC1195 cells assessed as ATP level after 96 hrs by CellTiter-Glo assay", "type": "functional", "in_short": "as §1"}, "[3]": {"assay": "Growth inhibition of human NCI-H2887 cells assessed as ATP level after 96 hrs by CellTiter-Glo assay", "type": "functional", "details": "NCI-H2887, 96 h"}, "NCI-H596": {"system": "NCI-H596", "assay": "Growth inhibition of human NCI-H596 cells assessed as ATP level after 96 hrs by CellTiter-Glo assay", "type": "functional", "details": "NCI-H596, 96 h"}, "[4]": {"assay": "Growth inhibition of human NCI-H2077 cells assessed as ATP level after 96 hrs by CellTiter-Glo assay", "type": "functional", "details": "NCI-H2077, 96 h"}, "NCI-H157": {"system": "NCI-H157", "assay": "Growth inhibition of human NCI-H157 cells assessed as ATP level after 96 hrs by CellTiter-Glo assay", "type": "functional", "details": "NCI-H157, 96 h", "in_short": "as §1"}, "[5]": {"assay": "Growth inhibition of human NCI-H1819 cells assessed as ATP level after 96 hrs by CellTiter-Glo assay", "type": "functional", "details": "NCI-H1819, 96 h", "in_short": "(§2)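 NSCLC lines maintained as previously described, authenticated by mutational analysis and SNP arrays. Cells seeded and incubated 24 h, then given compound (DMSO stocks) as 10 threefold serial dilutions. Viability read after 96 h as cellular ATP content (CellTiter-Glo). GI50 derived by curve fitting of half-maximal inhibition.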"}, "NCI-H2009": {"system": "NCI-H2009", "assay": "Growth inhibition of human NCI-H2009 cells assessed as ATP level after 96 hrs by CellTiter-Glo assay", "type": "functional", "details": "NCI-H2009, 96 h"}, "[6]": {"assay": "Growth inhibition of human NCI-H1915 cells assessed as ATP level after 96 hrs by CellTiter-Glo assay", "type": "functional", "details": "NCI-H1915, 96 h", "in_short": "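Human NSCLC cells, maintained as described previously and authenticated by mutational analysis and SNP arrays, were plated and incubated 24 h. Compounds were dissolved in DMSO and added as 10 threefold serial dilutions. Viability was read after 96 h as cellular ATP content by luminescence, and half-maximal inhibitory concentrations were fitted to give GI50.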"}, "[7]": {"assay": "Growth inhibition of human HCC827 cells assessed as ATP level after 96 hrs by CellTiter-Glo assay", "type": "functional", "details": "HCC827, 96 h", "in_short": "as §1"}, "[8]": {"assay": "Growth inhibition of human HCC461 cells assessed as ATP level after 96 hrs by CellTiter-Glo assay", "type": "functional", "details": "HCC461, 96 h", "in_short": "as §1"}, "[9]": {"assay": "Growth inhibition of human HCC4006 cells assessed as ATP level after 96 hrs by CellTiter-Glo assay", "type": "functional", "details": "HCC4006, 96 h", "in_short": "as §1"}, "[10]": {"assay": "Growth inhibition of human H3255 cells assessed as ATP level after 96 hrs by CellTiter-Glo assay", "type": "functional", "details": "NCI-H3255, 96 h", "in_short": "as §1"}, "NCI-H2052": {"system": "NCI-H2052", "assay": "Growth inhibition of human NCI-H2052 cells assessed as ATP level after 96 hrs by CellTiter-Glo assay", "type": "functional", "details": "NCI-H2052, 96 h"}, "A-427": {"system": "A-427", "assay": "Growth inhibition of human A427 cells assessed as ATP level after 96 hrs by CellTiter-Glo assay", "type": "functional", "details": "A-427, 96 h", "in_short": "as §1"}, "NCI-H1838": {"system": "NCI-H1838", "assay": "Growth inhibition of human NCI-H1838 cells assessed as ATP level after 96 hrs by CellTiter-Glo assay", "type": "functional", "details": "NCI-H1838, 96 h", "in_short": "as §2"}, "NCI-H1355": {"system": "NCI-H1355", "assay": "Growth inhibition of human NCI-H1355 cells assessed as ATP level after 96 hrs by CellTiter-Glo assay", "type": "functional", "details": "NCI-H1355, 96 h", "in_short": "as §1"}, "NCI-H1648": {"system": "NCI-H1648", "assay": "Growth inhibition of human NCI-H1648 cells assessed as ATP level after 96 hrs by CellTiter-Glo assay", "type": "functional", "details": "NCI-H1648, 96 h", "in_short": "as §1"}, "HOP-62": {"system": "HOP-62", "assay": "Growth inhibition of human HOP62 cells assessed as ATP level after 96 hrs by CellTiter-Glo assay", "type": "functional", "details": "HOP-62, 96 h", "in_short": "as §1"}, "NCI-H647": {"system": "NCI-H647", "assay": "Growth inhibition of human NCI-H647 cells assessed as ATP level after 96 hrs by CellTiter-Glo assay", "type": "functional", "details": "NCI-H647, 96 h"}, "NCI-H322M": {"system": "NCI-H322M", "assay": "Growth inhibition of human NCI-H322M cells assessed as ATP level after 96 hrs by CellTiter-Glo assay", "type": "functional"}, "NCI-H2030": {"system": "NCI-H2030", "assay": "Growth inhibition of human NCI-H2030 cells assessed as ATP level after 96 hrs by CellTiter-Glo assay", "type": "functional", "details": "NCI-H2030, 96 h"}, "[11]": {"assay": "Growth inhibition of human NCI-H322 cells assessed as ATP level after 96 hrs by CellTiter-Glo assay", "type": "functional", "details": "NCI-H322, 96 h"}, "NCI-H358": {"system": "NCI-H358", "assay": "Growth inhibition of human NCI-H358 cells assessed as ATP level after 96 hrs by CellTiter-Glo assay", "type": "functional", "details": "NCI-H358, 96 h"}, "[12]": {"assay": "Growth inhibition of human H23 cells assessed as ATP level after 96 hrs by CellTiter-Glo assay", "type": "functional", "details": "NCI-H23, 96 h", "in_short": "as §1"}, "NCI-H2087": {"system": "NCI-H2087", "assay": "Growth inhibition of human NCI-H2087 cells assessed as ATP level after 96 hrs by CellTiter-Glo assay", "type": "functional", "details": "NCI-H2087, 96 h"}, "SK-LU-1": {"system": "SK-LU-1", "assay": "Growth inhibition of human SKLU1 cells assessed as ATP level after 96 hrs by CellTiter-Glo assay", "type": "functional", "details": "SK-LU-1, 96 h"}, "[13]": {"assay": "Growth inhibition of human HCC1359 cells assessed as ATP level after 96 hrs by CellTiter-Glo assay", "type": "functional", "in_short": "as §1"}, "NCI-H28": {"system": "NCI-H28", "assay": "Growth inhibition of human NCI-H28 cells assessed as ATP level after 96 hrs by CellTiter-Glo assay", "type": "functional", "details": "NCI-H28, 96 h"}, "[14]": {"assay": "Growth inhibition of human NCI-H2882 cells assessed as ATP level after 96 hrs by CellTiter-Glo assay", "type": "functional", "details": "NCI-H2882, 96 h"}, "Calu-6": {"system": "Calu-6", "assay": "Growth inhibition of human Calu6 cells assessed as ATP level after 96 hrs by CellTiter-Glo assay", "type": "functional", "details": "Calu-6, 96 h", "in_short": "as §1"}, "[15]": {"system": "Epidermal growth factor receptor (Homo sapiens), P00533 [T790M]", "sequence (P00533 whole entry T790M)": "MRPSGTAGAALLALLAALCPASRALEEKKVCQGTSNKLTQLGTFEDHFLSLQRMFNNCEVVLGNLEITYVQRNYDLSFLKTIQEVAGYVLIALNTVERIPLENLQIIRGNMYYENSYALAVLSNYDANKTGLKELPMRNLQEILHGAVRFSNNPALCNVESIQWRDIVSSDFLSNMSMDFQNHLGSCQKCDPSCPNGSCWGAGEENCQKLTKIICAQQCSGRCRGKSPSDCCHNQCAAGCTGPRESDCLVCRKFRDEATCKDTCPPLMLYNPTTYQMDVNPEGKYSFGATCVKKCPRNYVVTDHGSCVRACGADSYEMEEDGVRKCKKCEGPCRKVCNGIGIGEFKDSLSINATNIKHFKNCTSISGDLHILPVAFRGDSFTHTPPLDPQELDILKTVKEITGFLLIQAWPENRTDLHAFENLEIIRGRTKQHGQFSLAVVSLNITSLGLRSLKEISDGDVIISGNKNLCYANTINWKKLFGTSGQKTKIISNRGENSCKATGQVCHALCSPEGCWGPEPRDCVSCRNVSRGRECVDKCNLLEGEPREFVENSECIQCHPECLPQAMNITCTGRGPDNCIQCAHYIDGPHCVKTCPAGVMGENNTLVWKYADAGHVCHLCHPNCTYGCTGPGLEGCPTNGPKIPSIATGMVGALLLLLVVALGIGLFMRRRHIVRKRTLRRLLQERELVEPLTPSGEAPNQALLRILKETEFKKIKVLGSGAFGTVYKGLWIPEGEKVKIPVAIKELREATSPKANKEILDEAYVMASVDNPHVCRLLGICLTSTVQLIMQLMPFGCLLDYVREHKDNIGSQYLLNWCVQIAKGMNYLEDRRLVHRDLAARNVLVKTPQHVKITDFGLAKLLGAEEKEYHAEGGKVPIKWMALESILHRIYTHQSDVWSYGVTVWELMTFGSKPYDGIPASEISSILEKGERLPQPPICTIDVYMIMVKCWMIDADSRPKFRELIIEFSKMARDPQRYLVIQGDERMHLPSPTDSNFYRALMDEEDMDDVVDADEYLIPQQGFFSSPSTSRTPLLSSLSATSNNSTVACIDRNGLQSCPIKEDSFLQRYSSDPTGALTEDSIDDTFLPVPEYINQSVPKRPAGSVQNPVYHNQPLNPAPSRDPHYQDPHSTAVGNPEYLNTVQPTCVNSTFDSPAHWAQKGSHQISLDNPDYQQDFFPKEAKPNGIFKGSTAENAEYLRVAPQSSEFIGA", "assay": "Inhibition of EGFR T790M mutant activation expressed in human drug-resistant H1975 cells", "type": "cell-based"}, "[16]": {"assay": "Growth inhibition of human HCC515 cells assessed as ATP level after 96 hrs by CellTiter-Glo assay", "type": "functional", "details": "HCC515, 96 h", "in_short": "as §1"}}, "note": "Active and inactive are the calls of the source. The rule behind the calls is not given here.", "data": [{"smiles": "CN1CCN(CCC(=O)Nc2ccc3c(C#N)cnc(Nc4cccc(Br)c4)c3c2)CC1", "values": [{"measurement": "inhibition", "setting": "[1]", "result": "Active"}]}, {"smiles": "CN(C)C/C=C/C(=O)Nc1ccc2c(C#N)cnc(Nc3cccc(Br)c3)c2c1", "values": [{"measurement": "GI50", "setting": "A549", "result": 40, "unit": "µM"}, {"measurement": "GI50", "setting": "[2]", "result": 17.6, "unit": "µM"}, {"measurement": "GI50", "setting": "[3]", "result": 15.5, "unit": "µM"}, {"measurement": "GI50", "setting": "NCI-H596", "result": 19.5, "unit": "µM"}, {"measurement": "GI50", "setting": "[4]", "result": 13.2, "unit": "µM"}, {"measurement": "GI50", "setting": "NCI-H157", "result": 12, "unit": "µM"}, {"measurement": "GI50", "setting": "[5]", "result": 7.59, "unit": "µM"}, {"measurement": "GI50", "setting": "NCI-H2009", "result": 26.3, "unit": "µM"}, {"measurement": "GI50", "setting": "[6]", "result": 18.2, "unit": "µM"}, {"measurement": "GI50", "setting": "[7]", "result": 14.3, "unit": "µM"}, {"measurement": "GI50", "setting": "[8]", "result": 16, "unit": "µM"}, {"measurement": "GI50", "setting": "[9]", "result": 13.3, "unit": "µM"}, {"measurement": "GI50", "setting": "[10]", "result": 4.32, "unit": "µM"}, {"measurement": "GI50", "setting": "NCI-H2052", "result": 21.6, "unit": "µM"}, {"measurement": "GI50", "setting": "A-427", "result": 15.8, "unit": "µM"}, {"measurement": "GI50", "setting": "NCI-H1838", "result": 18.2, "unit": "µM"}, {"measurement": "GI50", "setting": "NCI-H1355", "result": 22.9, "unit": "µM"}, {"measurement": "GI50", "setting": "NCI-H1648", "result": 21.1, "unit": "µM"}, {"measurement": "GI50", "setting": "HOP-62", "result": 26.9, "unit": "µM"}, {"measurement": "GI50", "setting": "NCI-H647", "result": 26.3, "unit": "µM"}, {"measurement": "GI50", "setting": "NCI-H322M", "result": 21.4, "unit": "µM"}, {"measurement": "GI50", "setting": "NCI-H2030", "result": 34.3, "unit": "µM"}, {"measurement": "GI50", "setting": "[11]", "result": 24.8, "unit": "µM"}, {"measurement": "GI50", "setting": "NCI-H358", "result": 14.5, "unit": "µM"}, {"measurement": "GI50", "setting": "[12]", "result": 29.9, "unit": "µM"}, {"measurement": "GI50", "setting": "NCI-H2087", "result": 17, "unit": "µM"}, {"measurement": "GI50", "setting": "SK-LU-1", "result": 16.6, "unit": "µM"}, {"measurement": "GI50", "setting": "[13]", "result": 18.6, "unit": "µM"}, {"measurement": "GI50", "setting": "NCI-H28", "result": 24.8, "unit": "µM"}, {"measurement": "GI50", "setting": "[14]", "result": 23.7, "unit": "µM"}, {"measurement": "GI50", "setting": "Calu-6", "result": 16.4, "unit": "µM"}, {"measurement": "inhibition", "setting": "[15]", "result": "Active"}, {"measurement": "GI50", "setting": "[16]", "result": 20.4, "unit": "µM"}]}]}
